The values that follow come from ChEMBL document CHEMBL1148460, “Interaction of cycloSal-pronucleotides with cholinesterases from different origins. A structure-activity relationship” (J Med Chem, 2004).

The target in data set [1] is T1, Acetylcholinesterase (Bos taurus, UniProt P23795).
T1 sequence (P23795 whole entry): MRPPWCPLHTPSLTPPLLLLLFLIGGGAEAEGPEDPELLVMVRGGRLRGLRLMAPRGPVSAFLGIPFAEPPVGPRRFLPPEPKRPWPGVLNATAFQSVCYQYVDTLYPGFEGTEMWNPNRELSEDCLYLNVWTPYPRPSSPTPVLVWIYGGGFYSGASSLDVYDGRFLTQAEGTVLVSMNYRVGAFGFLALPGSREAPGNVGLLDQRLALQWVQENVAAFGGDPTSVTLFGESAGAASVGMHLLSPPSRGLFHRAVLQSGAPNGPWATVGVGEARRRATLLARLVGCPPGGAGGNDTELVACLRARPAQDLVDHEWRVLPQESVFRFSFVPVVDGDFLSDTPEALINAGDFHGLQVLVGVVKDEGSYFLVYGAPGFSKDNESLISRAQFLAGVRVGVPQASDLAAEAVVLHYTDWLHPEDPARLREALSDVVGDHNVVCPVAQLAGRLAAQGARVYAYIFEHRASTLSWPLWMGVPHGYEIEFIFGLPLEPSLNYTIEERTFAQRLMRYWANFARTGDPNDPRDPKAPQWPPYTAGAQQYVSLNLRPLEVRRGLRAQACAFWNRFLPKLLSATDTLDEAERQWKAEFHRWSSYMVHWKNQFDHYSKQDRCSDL
The experiment in a line: Inhibitory activity towards beef erythrocytes acetylcholinesterase.

Data set [2] has as its target T1, Acetylcholinesterase. The experiment in a line: Inhibitory activity towards calf serum acetylcholinesterase. The gist of the method: (§1)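 Modified Rappaport assay following acetylcholine chloride hydrolysis to acetic acid, with m-nitrophenol indicator in phosphate buffer at pH 7.8 and NaCl. The compound is added in DMSO, and the reaction is started with serum (human, mouse or calf). A420 is read at 25 °C at 0 and 5 min. Final inhibitor is 0.1, 0.5, 1, 5, 10, 30 and 50 µM. IC50 is interpolated from ΔE plots in the pseudolinear region.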

Data set [3] concerns the target Acetylcholinesterase (Electrophorus electricus, UniProt O42275). As to the kind of experiment: Inhibitory activity towards Electrophorus electricus acetylcholinesterase.
In data set [4] the target is Cholinesterase (Homo sapiens, UniProt P06276). The experiment in a line: Inhibitory activity towards human butyrylcholinesterase. The gist of the method: as §1
Data set [5] addresses Cholinesterase (Mus musculus, UniProt Q03311). As to the kind of experiment: Inhibitory activity towards mouse butyrylcholinesterase. The gist of the method: as §1
Another data set concerns L1210. The experiment in a line: Antitumor activity tested in L1210 cells. The class given is functional, cell-based. The following applies: Mus musculus.
For data set [6], the system named is CCRF-CEM. The experiment in a line: Anti-HIV-1 activity tested in human lymphocytic CEM cells. The format is functional, cell-based.
For a further data set, the system named is Vero. As to the kind of experiment: Anti-HSV-1 activity tested in Vero cells. The class given is functional, cell-based. The following applies: Chlorocebus sabaeus.
A further data set concerns Human gammaherpesvirus 4. As to the kind of experiment: Anti-EBV activity blocking EBV-DNA synthesis. The format is functional, organism-based.
Data set [7] deals with CCRF-CEM. As to the kind of experiment: Anti-HIV-2 activity tested in human lymphocytic CEM cells. The class given is functional, cell-based.
Data set [8] in a line: Half-life was determined. The format is ADME. As to conditions: human.

Cholinesterase (Mus musculus, UniProt Q03311), sequence (Q03311 whole entry): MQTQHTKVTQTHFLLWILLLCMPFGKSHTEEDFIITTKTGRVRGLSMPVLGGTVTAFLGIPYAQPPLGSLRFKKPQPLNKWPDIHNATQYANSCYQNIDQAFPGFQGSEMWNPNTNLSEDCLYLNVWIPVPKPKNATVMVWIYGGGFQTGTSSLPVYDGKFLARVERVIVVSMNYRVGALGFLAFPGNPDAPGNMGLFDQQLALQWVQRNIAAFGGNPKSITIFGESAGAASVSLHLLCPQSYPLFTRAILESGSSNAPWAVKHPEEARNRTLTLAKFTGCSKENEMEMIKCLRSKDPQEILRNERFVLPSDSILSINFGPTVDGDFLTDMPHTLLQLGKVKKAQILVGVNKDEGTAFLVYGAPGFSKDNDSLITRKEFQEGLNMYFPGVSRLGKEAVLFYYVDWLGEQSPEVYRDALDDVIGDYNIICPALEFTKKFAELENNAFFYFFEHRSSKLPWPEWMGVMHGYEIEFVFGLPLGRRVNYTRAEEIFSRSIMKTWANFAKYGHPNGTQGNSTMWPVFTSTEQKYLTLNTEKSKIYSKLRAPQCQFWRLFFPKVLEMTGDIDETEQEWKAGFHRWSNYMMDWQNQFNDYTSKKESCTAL
Cholinesterase (Homo sapiens, UniProt P06276), sequence (P06276 whole entry): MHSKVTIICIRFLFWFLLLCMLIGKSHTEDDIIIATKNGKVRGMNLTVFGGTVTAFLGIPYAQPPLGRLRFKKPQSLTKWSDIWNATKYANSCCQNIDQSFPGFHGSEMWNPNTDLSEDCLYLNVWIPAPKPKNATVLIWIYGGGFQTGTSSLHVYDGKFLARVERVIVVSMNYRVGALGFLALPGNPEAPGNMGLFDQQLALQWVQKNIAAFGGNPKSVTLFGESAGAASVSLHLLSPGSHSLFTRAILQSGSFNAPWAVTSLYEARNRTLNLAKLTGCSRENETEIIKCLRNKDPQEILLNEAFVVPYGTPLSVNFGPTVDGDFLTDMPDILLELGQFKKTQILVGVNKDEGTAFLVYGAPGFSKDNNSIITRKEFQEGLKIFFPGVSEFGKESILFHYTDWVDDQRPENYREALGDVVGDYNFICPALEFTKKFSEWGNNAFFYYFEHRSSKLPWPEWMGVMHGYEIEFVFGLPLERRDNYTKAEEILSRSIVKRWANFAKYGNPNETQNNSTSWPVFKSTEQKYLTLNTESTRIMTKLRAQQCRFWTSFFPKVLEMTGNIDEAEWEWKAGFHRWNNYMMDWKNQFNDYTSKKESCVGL
Acetylcholinesterase (Electrophorus electricus, UniProt O42275), sequence (O42275 whole entry): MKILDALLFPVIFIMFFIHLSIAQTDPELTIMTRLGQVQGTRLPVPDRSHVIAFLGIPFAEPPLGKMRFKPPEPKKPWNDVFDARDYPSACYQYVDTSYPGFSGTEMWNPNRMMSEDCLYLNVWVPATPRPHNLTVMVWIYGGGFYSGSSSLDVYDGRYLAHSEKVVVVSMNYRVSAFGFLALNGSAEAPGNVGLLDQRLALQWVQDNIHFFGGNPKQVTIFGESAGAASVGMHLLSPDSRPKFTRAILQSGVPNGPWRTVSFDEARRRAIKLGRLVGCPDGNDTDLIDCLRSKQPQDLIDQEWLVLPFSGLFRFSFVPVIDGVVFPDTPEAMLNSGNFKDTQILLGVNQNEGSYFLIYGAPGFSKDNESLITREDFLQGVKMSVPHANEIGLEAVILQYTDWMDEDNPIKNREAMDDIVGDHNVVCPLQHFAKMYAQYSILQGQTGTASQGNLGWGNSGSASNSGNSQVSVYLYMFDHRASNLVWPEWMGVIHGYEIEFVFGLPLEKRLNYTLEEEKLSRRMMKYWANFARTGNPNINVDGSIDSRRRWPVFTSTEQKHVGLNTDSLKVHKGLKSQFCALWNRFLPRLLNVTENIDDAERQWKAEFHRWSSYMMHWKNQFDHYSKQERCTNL

The term IC50 denotes the midpoint of a concentration-inhibition curve. Lower therefore signals higher potency. On to `Cc1cccc2c1OP(=O)(OC[C@@H]1C[C@H](F)[C@H](n3cnc4c(N)ncnc43)O1)OC2` (stereo partly drawn), for which the IC50 against Acetylcholinesterase [1] was greater than 50 µM; on Acetylcholinesterase [2], greater than 50 µM; at Acetylcholinesterase [3] it was greater than 50 µM; against Cholinesterase [4], 5 µM; against Cholinesterase [5], greater than 50 µM.
As a reminder, the EC50 is the concentration that produces a half-maximal response. As to `Cc1cccc2c1O[P@@](=O)(OC[C@H]1O[C@@H](n3cc(F)c(=O)[nH]c3=O)C[C@@H]1O)OC2`, the IC50 on Acetylcholinesterase [3] was greater than 50 µM. This compound also showed an EC50 in the data set on L1210 of 0.04 µM.
With `COc1ccc2c(c1)CO[P@](=O)(OC[C@@H]1C=C[C@H](n3cc(C)c(=O)[nH]c3=O)O1)O2`, the IC50 at Acetylcholinesterase [3] and against Cholinesterase [4] was greater than 50 µM in each case. For the same compound, a half-maximal response in the data set with CCRF-CEM [6] (EC50) required 0.043 µM.
As to `Cc1cccc2c1O[P@@](=O)(OC[C@@H]1C=C[C@H](n3cc(C)c(=O)[nH]c3=O)O1)OC2`, the IC50 at Acetylcholinesterase [1], against Acetylcholinesterase [2], against Acetylcholinesterase [3], against Cholinesterase [4] and against Cholinesterase [5] was greater than 50 µM throughout. The same compound came in with an EC50 with CCRF-CEM [6] of 0.08 µM.
For the compound `Cc1cccc2c1OP(=O)(OC[C@H](CO)OCn1cnc3c(O)nc(N)nc31)OC2` (stereo partly drawn), the half-inhibitory concentration (IC50) on Acetylcholinesterase [3] and against Cholinesterase [4] was greater than 50 µM throughout. A half-maximal effect in the data set on Vero (EC50) was put at 3.3 µM.
Take `Cc1cccc2c1OP(=O)(OC[C@H]1O[C@@H](N3CC(/C=C/Br)C(=O)NC3=O)C[C@@H]1O)OC2` (stereo partly drawn): the IC50 on Acetylcholinesterase [3] and against Cholinesterase [4] was greater than 50 µM in each case. This compound had an EC50 with Human gammaherpesvirus 4 of 4.1 µM.
For `Cc1cccc2c1OP(=O)(OC[C@H]1O[C@@H](n3cc(F)c(=O)[nH]c3=O)C[C@@H]1O)OC2` (stereo partly drawn), the IC50 against Acetylcholinesterase [3] was greater than 50 µM; on Cholinesterase [4] it was greater than 50 µM; in the data set with L1210, 0.04 µM.
As to `Cc1cccc2c1OP(=O)(OCC(CO)CCn1cnc3c(O)nc(N)nc31)OC2` (stereo not drawn), the IC50 against Acetylcholinesterase [3] and against Cholinesterase [4] was greater than 50 µM each time. Also, the EC50 in the data set with Vero amounted to 17.7 µM.
In the case of `Cc1cn(C2C=CC(COP3(=O)OCc4cccc(CCC(=O)OC(C)(C)C)c4O3)O2)c(=O)[nH]c1=O` (stereo not drawn), the IC50 on Acetylcholinesterase [3] was greater than 50 µM; against Cholinesterase [4], 3.4 µM. Besides, in the data set with CCRF-CEM [7], the EC50 was determined as 0.33 µM.
Turning to `Cc1cccc2c1OP(=O)(OCC1C=CC(n3cnc4c(N)ncnc43)O1)OC2` (stereo not drawn), the IC50 against Acetylcholinesterase [1] was greater than 50 µM; against Acetylcholinesterase [2] it was greater than 50 µM; on Acetylcholinesterase [3] it was greater than 50 µM; on Cholinesterase [4] it was 1.2 µM; on Cholinesterase [5], 10.5 µM. Moreover, the EC50 in the data set with CCRF-CEM [6] was 0.065 µM.
Turning to `Cc1cccc2c1O[P@@](=O)(OC[C@@H](CO)OCn1cnc3c(O)nc(N)nc31)OC2`, the IC50 on Acetylcholinesterase [3] and on Cholinesterase [4] was greater than 50 µM throughout. In the data set on Human gammaherpesvirus 4, this compound registered an EC50 of 3.29 µM.
For the compound `Cc1cccc2c1OP(=O)(OCC1CCC(n3cnc4c(N)ncnc43)O1)OC2` (stereo not drawn), the IC50 against Acetylcholinesterase [1] is greater than 50 µM; at Acetylcholinesterase [2], greater than 50 µM; on Acetylcholinesterase [3], greater than 50 µM; against Cholinesterase [4] it was 0.91 µM; against Cholinesterase [5] it was 2.35 µM. Further, in the data set on CCRF-CEM [6], the EC50 was determined as 0.047 µM.
Take `Cc1cn(C2C=CC(COP3(=O)OCc4ccc5ccccc5c4O3)O2)c(=O)[nH]c1=O` (stereo not drawn): the IC50 against Acetylcholinesterase [3] was greater than 50 µM; at Cholinesterase [4], 0.25 µM. Further, the EC50 in the data set on CCRF-CEM [6] was 0.14 µM.
On to `Cc1cccc2c1OP(=O)(OCCOCn1cnc3c(O)nc(N)nc31)OC2` (stereo not drawn), for which the IC50 on Acetylcholinesterase [3] and against Cholinesterase [4] was greater than 50 µM each time. The compound further displayed an EC50 in the data set with Vero of 0.15 µM.
By half-life is commonly meant the time in which the quantity being followed falls by half. Read a high half-life as slow decline. As to `Cc1cn(C2C=CC(COP3(=O)OCc4c(F)c(C(C)(C)C)cc(C(C)(C)C)c4O3)O2)c(=O)[nH]c1=O` (stereo not drawn), the results for the IC50 against Acetylcholinesterase [3] and against Cholinesterase [4] were greater than 50 µM and 48 µM, respectively. In the data set on CCRF-CEM [6], this compound registered an EC50 of 0.16 µM. In data set [8], this compound gave a half-life of 6.2 h.
`Cc1cccc2c1OP(=O)(OCC1OC(n3cc(C)c(=O)[nH]c3=O)CC1N=[N+]=[N-])OC2` (stereo not drawn): the IC50 was greater than 50 µM at Acetylcholinesterase [1]; greater than 50 µM against Acetylcholinesterase [2]; greater than 50 µM against Acetylcholinesterase [3]; 40 µM on Cholinesterase [4]; greater than 50 µM against Cholinesterase [5]. This compound displayed an EC50 with CCRF-CEM [6] of 0.006 µM.
As for `Cc1cn(C2C=CC(COP3(=O)OCc4cc(-c5ccccc5)ccc4O3)O2)c(=O)[nH]c1=O` (stereo not drawn), the IC50 was greater than 50 µM against Acetylcholinesterase [3] and 4.4 µM against Cholinesterase [4]. In addition, the EC50 in the data set with CCRF-CEM [6] turned out to be 0.4 µM.
With `Cc1cn(C2C=C[C@@H](CO[P@]3(=O)OCc4cccc(C(C)(C)C)c4O3)O2)c(=O)[nH]c1=O` (single isomer, unassigned), the values for the half-inhibitory concentration (IC50) against Acetylcholinesterase [3] and against Cholinesterase [4] were greater than 50 µM and 2.6 µM, respectively. The same compound had an EC50 with CCRF-CEM [6] of 0.6 µM.
Turning to `Cc1cccc2c1O[P@](=O)(OC[C@H]1OC(n3cc(F)c(=O)[nH]c3=O)C[C@@H]1O)OC2` (single isomer, unassigned), the IC50 at Acetylcholinesterase [3] and against Cholinesterase [4] was greater than 50 µM each time. A half-maximal effect with L1210 (EC50) was put at 0.044 µM.
With `Cc1cccc2c1O[P@](=O)(OC[C@@H]1C=CC(n3cc(C)c(=O)[nH]c3=O)O1)OC2` (single isomer, unassigned), the IC50 against Acetylcholinesterase [1] was greater than 50 µM; at Acetylcholinesterase [2] it was greater than 50 µM; against Acetylcholinesterase [3] it was greater than 50 µM; against Cholinesterase [4] it was 0.24 µM; on Cholinesterase [5], no less than 5 µM. The compound also had an EC50 in the data set on CCRF-CEM [6] of 0.42 µM.
For the compound `COc1ccc2c(c1)CO[P@@](=O)(OC[C@@H]1C=CC(n3cc(C)c(=O)[nH]c3=O)O1)O2` (single isomer, unassigned), the values for the IC50 against Acetylcholinesterase [3] and on Cholinesterase [4] were greater than 50 µM and 1.8 µM, respectively. The compound also displayed an EC50 in the data set on CCRF-CEM [6] of 0.5 µM.
For the compound `Cc1cccc2c1OP(=O)(OC[C@H]1C=CC(n3cnc4c(NC5CC5)nc(N)nc43)C1)OC2` (single isomer, unassigned), the IC50 at Acetylcholinesterase [3] is greater than 50 µM; on Cholinesterase [4] it was 1.3 µM. In the data set with CCRF-CEM [6], the EC50 is 0.7 µM.
